From ChEMBL document CHEMBL4680195, “Negative allosteric modulators of the GluN2B NMDA receptor with phenylethylamine structure embedded in ring-expanded and ring-contracted scaffolds” (Eur J Med Chem, 2020)

How the values were obtained:
[1] = target: Glutamate receptor ionotropic, NMDA 2B (Homo sapiens, UniProt Q05586+Q13224); experiment: Displacement of [3H]ifenprodil from human GluN2B expressed in mouse L(tk-) cell membranes co-expressing GluN1a incubated for 2 hrs by scintillation counting method; parameters: species or system L-M(TK-), Cell membrane
Glutamate receptor ionotropic, NMDA 2B, sequence (Q13224 whole entry, one chain of several): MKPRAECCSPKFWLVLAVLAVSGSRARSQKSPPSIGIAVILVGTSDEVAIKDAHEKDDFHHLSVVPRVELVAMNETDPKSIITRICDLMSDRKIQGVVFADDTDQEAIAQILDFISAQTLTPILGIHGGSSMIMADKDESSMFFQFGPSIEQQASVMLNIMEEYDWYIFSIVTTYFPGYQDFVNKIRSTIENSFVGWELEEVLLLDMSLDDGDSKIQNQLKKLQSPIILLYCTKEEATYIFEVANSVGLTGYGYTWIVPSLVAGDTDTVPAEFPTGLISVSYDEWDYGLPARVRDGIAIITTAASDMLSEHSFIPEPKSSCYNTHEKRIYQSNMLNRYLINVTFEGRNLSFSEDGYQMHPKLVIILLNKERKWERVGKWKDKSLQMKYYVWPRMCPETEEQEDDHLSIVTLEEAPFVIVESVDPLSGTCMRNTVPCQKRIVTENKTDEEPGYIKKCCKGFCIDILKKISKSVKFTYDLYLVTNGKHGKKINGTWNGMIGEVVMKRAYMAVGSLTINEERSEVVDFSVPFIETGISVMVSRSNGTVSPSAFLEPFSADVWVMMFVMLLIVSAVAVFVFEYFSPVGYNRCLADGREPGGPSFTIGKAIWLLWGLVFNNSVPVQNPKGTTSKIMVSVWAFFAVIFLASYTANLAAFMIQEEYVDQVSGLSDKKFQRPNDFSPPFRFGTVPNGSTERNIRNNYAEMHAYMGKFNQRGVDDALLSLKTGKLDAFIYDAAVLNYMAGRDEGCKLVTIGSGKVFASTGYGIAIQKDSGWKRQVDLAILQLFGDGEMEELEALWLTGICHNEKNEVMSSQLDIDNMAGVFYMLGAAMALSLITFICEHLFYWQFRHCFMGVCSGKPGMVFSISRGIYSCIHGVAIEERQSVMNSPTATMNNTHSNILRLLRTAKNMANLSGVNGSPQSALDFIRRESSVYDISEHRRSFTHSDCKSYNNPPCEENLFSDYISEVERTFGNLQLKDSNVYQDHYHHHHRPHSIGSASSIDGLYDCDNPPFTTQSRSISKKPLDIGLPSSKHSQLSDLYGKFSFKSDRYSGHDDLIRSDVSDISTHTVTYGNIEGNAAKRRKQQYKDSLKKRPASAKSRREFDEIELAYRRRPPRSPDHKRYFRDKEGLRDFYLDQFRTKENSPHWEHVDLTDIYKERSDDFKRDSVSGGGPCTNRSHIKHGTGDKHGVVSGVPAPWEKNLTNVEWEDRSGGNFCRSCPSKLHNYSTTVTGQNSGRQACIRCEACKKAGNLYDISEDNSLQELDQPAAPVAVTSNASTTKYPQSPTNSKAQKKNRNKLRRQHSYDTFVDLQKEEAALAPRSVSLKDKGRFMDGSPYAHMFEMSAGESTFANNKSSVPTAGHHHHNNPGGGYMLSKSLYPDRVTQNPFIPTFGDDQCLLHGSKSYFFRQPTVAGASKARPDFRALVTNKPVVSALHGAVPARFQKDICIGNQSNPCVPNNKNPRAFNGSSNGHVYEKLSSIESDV

[2] = target: Sigma non-opioid intracellular receptor 1 (Cavia porcellus, UniProt Q60492); experiment: Displacement of [3H]-(+)-pentazocine from Sigma1 receptor in guinea pig cortex membranes incubated for 120 mins by scintillation counting method; type: cell membranes, Membrane
Sigma non-opioid intracellular receptor 1, sequence (Q60492 whole entry): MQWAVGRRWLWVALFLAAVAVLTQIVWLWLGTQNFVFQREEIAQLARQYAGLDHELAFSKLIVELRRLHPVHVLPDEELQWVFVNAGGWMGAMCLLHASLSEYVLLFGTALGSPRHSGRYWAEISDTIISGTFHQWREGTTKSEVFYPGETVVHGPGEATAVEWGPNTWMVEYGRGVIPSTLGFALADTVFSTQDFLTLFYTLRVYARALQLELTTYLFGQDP

[3] = target: T1, Sigma intracellular receptor 2 (Rattus norvegicus, UniProt Q5U3Y7); experiment: Displacement of [3H]DTG from sigma 2 receptor in rat liver membranes incubated for 120 mins by scintillation counting method; type: cell membranes, Membrane
T1 sequence (Q5U3Y7 whole entry): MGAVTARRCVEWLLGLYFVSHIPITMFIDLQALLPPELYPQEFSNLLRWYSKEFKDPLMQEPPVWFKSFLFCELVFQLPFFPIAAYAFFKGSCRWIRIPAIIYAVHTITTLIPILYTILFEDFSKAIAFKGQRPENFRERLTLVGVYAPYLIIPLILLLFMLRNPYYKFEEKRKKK

[4] = Cytoprotective activity against glutamate/glycine-induced cell death in mouse L-M(TK-) cells assessed as increase in cell viability at 10 uM incubated for 30 mins followed by glutamate/glycine stimulation and measured after 6 hrs by LDH assay relative to control; type: functional; conditions: time 6.5 hrs
How it was run: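 Mouse L(tk-) fibroblasts stably carrying dexamethasone-inducible GluN1a and GluN2B vectors (1:5). Wells blocked with DMEM containing 1% BSA, then given test compound, at least triplicate, 30 min at 37 °C. Glutamate/glycine solution then added, 6 h at 37 °C. LDH in supernatant read with diaphorase/lactate/NAD+/iodonitrotetrazolium mix, 45 min at 37 °C, absorbance 485 nm. Buffer gave total LDH; (S)-ketamine 4 × 10^-5 mol/L was positive control.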

[5] = Cytoprotective activity against glutamate/glycine-induced cell death in mouse L-M(TK-) cells assessed as increase in cell viability incubated for 30 mins followed by glutamate/glycine stimulation and measured after 6 hrs by LDH assay; type: functional, cell-based
How it was run: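 Mouse L(tk-) fibroblasts stably carrying dexamethasone-inducible GluN1a and GluN2B vectors (1:5 ratio). Cells preincubated with test compound in DMEM, at least in triplicate, 30 min at 37 °C. Then glutamate/glycine (each 20 µM, stock added) added and incubated 6 h at 37 °C. LDH released into the supernatant read at 485 nm after 45 min at 37 °C. Buffer in place of ligand gave total LDH. (S)-ketamine 4 × 10⁻⁵ mol/L was the positive control.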

[6] = target: Sigma intracellular receptor 2 (Homo sapiens, UniProt Q5BJF2); experiment: Binding affinity to Sigma 2 receptor (unknown origin)
Sigma intracellular receptor 2 (Homo sapiens, UniProt Q5BJF2), sequence (Q5BJF2 whole entry): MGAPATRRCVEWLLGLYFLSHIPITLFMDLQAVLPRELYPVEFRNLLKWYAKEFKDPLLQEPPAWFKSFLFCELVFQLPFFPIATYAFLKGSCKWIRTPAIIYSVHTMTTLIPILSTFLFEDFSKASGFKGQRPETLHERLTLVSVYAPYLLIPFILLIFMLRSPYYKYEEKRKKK

[7] = target: Glutamate receptor ionotropic, NMDA 2B (Rattus norvegicus) (UniProt Q00960); experiment: Negative allosteric inhibition of rat GluN2B expressed in Oocytes co-expressing GluN1a at 1 uM at -70 mV holding potential by two electrode voltage-clamp assay relative to control; conditions: filed as negative allosteric modulator
Glutamate receptor ionotropic, NMDA 2B (Rattus norvegicus), sequence (Q00960 whole entry, looked up): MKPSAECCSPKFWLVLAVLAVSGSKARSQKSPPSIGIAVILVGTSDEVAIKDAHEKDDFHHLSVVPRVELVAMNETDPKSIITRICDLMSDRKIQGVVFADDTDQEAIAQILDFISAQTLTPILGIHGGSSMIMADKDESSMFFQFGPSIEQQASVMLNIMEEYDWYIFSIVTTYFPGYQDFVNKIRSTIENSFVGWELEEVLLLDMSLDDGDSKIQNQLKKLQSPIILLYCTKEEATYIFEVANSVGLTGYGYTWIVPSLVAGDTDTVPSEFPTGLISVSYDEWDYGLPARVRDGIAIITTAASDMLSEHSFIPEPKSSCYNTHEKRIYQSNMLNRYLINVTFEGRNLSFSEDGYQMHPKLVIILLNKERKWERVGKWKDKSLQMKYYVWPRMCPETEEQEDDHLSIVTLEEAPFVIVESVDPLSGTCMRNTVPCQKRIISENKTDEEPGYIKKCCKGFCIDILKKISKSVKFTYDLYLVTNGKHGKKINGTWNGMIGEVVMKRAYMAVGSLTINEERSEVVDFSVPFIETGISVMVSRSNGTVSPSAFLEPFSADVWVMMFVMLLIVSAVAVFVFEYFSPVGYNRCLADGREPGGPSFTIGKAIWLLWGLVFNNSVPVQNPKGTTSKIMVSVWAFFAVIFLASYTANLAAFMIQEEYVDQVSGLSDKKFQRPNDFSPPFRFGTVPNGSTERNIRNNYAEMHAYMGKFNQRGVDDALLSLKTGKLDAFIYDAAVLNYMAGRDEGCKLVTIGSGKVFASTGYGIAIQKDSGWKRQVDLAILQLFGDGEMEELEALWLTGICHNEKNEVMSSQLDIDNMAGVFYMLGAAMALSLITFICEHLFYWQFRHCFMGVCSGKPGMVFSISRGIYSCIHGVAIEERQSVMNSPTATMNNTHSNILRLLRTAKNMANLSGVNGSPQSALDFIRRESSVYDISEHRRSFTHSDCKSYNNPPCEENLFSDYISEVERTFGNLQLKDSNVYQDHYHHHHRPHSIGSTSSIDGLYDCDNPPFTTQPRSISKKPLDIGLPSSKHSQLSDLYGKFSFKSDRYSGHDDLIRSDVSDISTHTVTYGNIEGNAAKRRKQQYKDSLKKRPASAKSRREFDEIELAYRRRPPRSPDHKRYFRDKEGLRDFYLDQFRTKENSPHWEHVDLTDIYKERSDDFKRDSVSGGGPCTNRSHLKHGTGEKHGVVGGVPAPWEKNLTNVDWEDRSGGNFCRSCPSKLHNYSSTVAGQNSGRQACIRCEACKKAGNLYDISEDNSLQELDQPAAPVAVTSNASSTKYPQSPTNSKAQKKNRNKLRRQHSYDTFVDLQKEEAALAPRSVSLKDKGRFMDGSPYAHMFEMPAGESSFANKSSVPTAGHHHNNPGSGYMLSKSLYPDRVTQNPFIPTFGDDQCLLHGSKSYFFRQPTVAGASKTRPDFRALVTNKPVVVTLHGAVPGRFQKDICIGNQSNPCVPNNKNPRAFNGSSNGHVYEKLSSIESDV

[8] = target: Glutamate receptor ionotropic, NMDA 2B (Rattus norvegicus) (UniProt Q00960); experiment: Negative allosteric inhibition of rat GluN2B expressed in Oocytes co-expressing GluN1a at 10 uM at -70 mV holding potential by two electrode voltage-clamp assay relative to control; conditions: filed as negative allosteric modulator

Ki [6] [µM] | inhibition [7] [%] | inhibition [8] [%] | Structure (SMILES) | Ki [1] [nM] | Ki [2] [nM] | Ki [3] [nM] | Activity [4] [%] | IC50 [5] [nM]
 |  |  | c1ccc(CCNC2Cc3ccccc3C2)cc1 | 455 | 168 | 694 |  | 
 |  |  | c1ccc(C2CCN(C3CCc4ccccc4C3)CC2)cc1 (centres undefined) | 8.4 | 1.9 | 2.9 |  | 
 |  |  | c1ccc(CCCCNC2CCc3ccccc3C2)cc1 (centres undefined) | 266 | 46 | 50 |  | 
 |  |  | c1ccc(C2CCN(C3Cc4ccccc4C3)CC2)cc1 | 4.5 | 44 | 25 |  | 
 |  |  | c1ccc(CCCCNC2Cc3ccccc3C2)cc1 | 66 | 31 | 150 |  | 
 |  |  | c1ccc(CCCNC2CCc3ccccc3CC2)cc1 |  |  |  | 29 | 
 |  |  | CC(C(O)c1ccc(O)cc1)N1CCC(Cc2ccccc2)CC1 (centres undefined) [IFENPRODIL] |  |  |  |  | 590
 |  |  | c1ccc(CCCNC2Cc3ccccc3C2)cc1 | 117 | 58 | 38 | 31 | 
 |  |  | c1ccc(CNC2CCc3ccccc3C2)cc1 (centres undefined) | 4000 | 285 | 65 |  | 
 |  |  | c1ccc(CC2CCN(C3CCc4ccccc4C3)CC2)cc1 (centres undefined) | 8 | 6 | 2.1 |  | 
 |  |  | c1ccc(CC2CCN(C3Cc4ccccc4C3)CC2)cc1 | 3.2 | 51 | 28 | 7 | 
 |  |  | c1ccc(CCNC2CCc3ccccc3C2)cc1 (centres undefined) | 237 | 51 | 70 |  | 
 |  |  | c1ccc(CCCNC2CCc3ccccc3C2)cc1 (centres undefined) | 163 | 59 | 29 | 30 | 
 |  |  | c1ccc(CCCN2CCCc3ccccc3CC2)cc1 | 36 | 17 | 178 |  | 7800
> 10 |  |  | Oc1ccc2c(c1)CCN(CCCCc1ccccc1)CC2O (centres undefined) |  |  |  |  | 
 | 8 | 60 | c1ccc(CCCCN2CCCc3ccccc3CC2)cc1 | 32 | 22 | 50 |  | 890
